Compound activity deposited in PubChem BioAssay by several laboratories.
IMP-1 inh-1: inhibitors of Pseudomonas aeruginosa IMP-1 metallo-beta-lactamase; purified IMP-1, nitrocefin hydrolysis, epi-absorbance fluorescence; actives 0.45% (n = 290,000); inhibition, % at 5.6 µM; AID 1556;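 active = inhibition above the mean plus 3 SD of all compounds in the same screening run, cut at about 4.5% in these data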;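 note: 0% = IMP-1 with DMSO and 100% = DMSO wells lacking enzyme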
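System: purified recombinant IMP-1 beta-lactamase. Medium: Zinc- and detergent-supplemented HEPES buffer, pH 7.1. Compound: one 5.6 µM dose […]. Schedule: 15 min preincubation plus 25 min reaction at 25 °C. Technique: Epi-absorbance fluorescence, 480 nm excitation, 530 nm emission.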
HCV core dimer: HCV core protein dimerization inhibition; TR-FRET GST/Flag-core106 dimerization, 1536-well; inhibition, % at 5 µM; actives 0.33% (n = 300,000);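 active = inhibition above the mean of all tested compounds plus 3 SD, set per screening campaign, cut at about 45% in these data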
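test system = GST/Flag-tagged HCV core106 proteins | probe or stimulus = Eu donor and XL665 acceptor anti-tag antibodies | times = compound-protein-antibody incubation 4 h at 22.5 °C | signal = TR-FRET, excitation 340 nm, emission 617 and 671 nm | measure = percent inhibition of core106 dimerization signal | controls = wells lacking GST-core106 and wells with excess unlabelled core106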
NadD block: NadD (S. aureus) enzyme inhibition. purified NadD enzyme, colorimetric absorbance read-out. inhibition, % at 20 µM. actives 0.78% (n = 360,000); in the data active = inhibition above about 26%
VIM-2 inh: inhibitors of Pseudomonas aeruginosa VIM-2 metallo-beta-lactamase | actives 0.89% (n = 290,000) | AID 1527 | purified VIM-2, nitrocefin hydrolysis, epi-absorbance fluorescence | inhibition, % at 5.6 µM;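 active = inhibition above the mean of all tested compounds plus 3 SD, cutoff set per screening run, cut at about 7.5% in these data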;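 note: red hydrolysis product quenches plate fluorescence so inhibitors raise well fluorescence; 0% = enzyme with DMSO and 100% = DMSO without enzyme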
IMP-1 inh-2: IMP-1 inhibition, counter-screen for VIM-2 inhibitors | shares compounds with VIM-2 inh | purified IMP-1, nitrocefin hydrolysis, epi-absorbance fluorescence | inhibition, % at 5.6 µM | 1,300 tested, under 10 active; call rule not given here;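 note: 0% = enzyme with vehicle and 100% = vehicle without enzyme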
VIM-2 FRET ctr: counter-screen for VIM-2 inhibitors: epi-absorbance artifacts via FRET | shares compounds with VIM-2 inh | purified VIM-2, CCF2 FRET substrate hydrolysis | inhibition, % at 5.6 µM | actives 23% (n = 1,300) | AID 1857;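 active = inhibition above the mean of all tested compounds plus 3 SD, cut at about 19% in these data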;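 note: 0% = VIM-2 plus DMSO and 100% = no enzyme wells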
TEM-1 counter: blocks E. coli TEM-1 beta-lactamase in VIM-2 selectivity screen; shares compounds with VIM-2 inh; Purified TEM-1, nitrocefin hydrolysis, epi-absorbance fluorescence; inhibition, % at 5.6 µM; actives 3% (n = 1,300); AID 1866;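 active = inhibition above that campaign's mean inhibition plus 3 SD, cut at about 0.46% in these data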;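 note: 0% = TEM-1 with DMSO and 100% = TEM-1 with 100 µM potassium clavulanate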
Target sequence (P62593 whole entry, looked up): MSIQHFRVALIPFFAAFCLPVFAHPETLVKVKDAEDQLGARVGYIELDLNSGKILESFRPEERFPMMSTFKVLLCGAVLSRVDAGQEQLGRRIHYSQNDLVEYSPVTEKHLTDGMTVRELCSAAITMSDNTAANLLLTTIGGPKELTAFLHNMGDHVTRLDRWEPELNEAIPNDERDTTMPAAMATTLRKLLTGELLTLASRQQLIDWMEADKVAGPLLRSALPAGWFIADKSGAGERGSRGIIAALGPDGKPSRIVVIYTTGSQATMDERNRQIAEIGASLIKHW
VIM-2 inh conf: confirmation of P. aeruginosa VIM-2 metallo-beta-lactamase inhibitors. shares compounds with VIM-2 inh. actives 96% (n = 1,300). inhibition, % at 5.6 µM. AID 2187. purified VIM-2, nitrocefin hydrolysis, epi-absorbance;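 active = inhibition of the VIM-2 beta-lactamase enzyme above about 11% from the earlier first-round screen, limit read from the data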;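 note: 0% = VIM-2 with DMSO and 100% = buffer wells without enzyme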
* = called active by the depositor; / = no result given. In the library only some 1.9% were active in any assay of this set; here they are far more common.

SMILES | IMP-1 inh-1 | HCV core dimer | NadD block | VIM-2 inh | IMP-1 inh-2 | VIM-2 FRET ctr | TEM-1 counter | VIM-2 inh conf
Cc1cc(-c2ccco2)n2c(nc3ccccc32)c1C#N | -2.1 | 12.1 | 2.7 | 18.4* | -2.8 | 31.8* | -4.0 | 43.5*
Cc1c(OCC(=O)NCCCN2CCOCC2)ccc2c3c(c(=O)oc12)CCC3 | -2.7 | 10.3 | -2.8 | 25.0* | -2.5 | 1.2 | -14.1 | 36.5*
CCN(CC)C(=O)c1cc2c(=O)n3cccc(C)c3nc2n1C | -2.0 | -1.3 | -5.0 | 2.6 | / | / | / | /
C=C1/C(=C\C=C2/CCC[C@]3(C)[C@@H]([C@H](C)/C=C/[C@@H](O)C4CC4)CC[C@@H]23)C[C@@H](O)C[C@@H]1O | / | 20.1 | / | / | / | / | / | /
O=C(CSc1ncccn1)n1c2c(c3ccccc31)CCCC2 | -0.9 | 7.1 | 1.8 | 6.4 | / | / | / | /
O=c1[nH]nc(-c2ccc(NCCCO)c([N+](=O)[O-])c2)c2ccccc12 | -1.2 | 0.0 | -4.4 | 24.0* | -2.5 | 3.4 | -1.7 | 33.5*
Fc1ccc2nc(C(F)(F)F)cc(N3CCOCC3)c2c1 | -2.0 | / | -3.8 | -2.5 | / | / | / | /
Cc1c(C)c2ccc(OC(C)C(=O)NC3CC(C)(C)NC(C)(C)C3)cc2oc1=O (stereo not drawn) | -2.3 | -3.8 | -4.9 | 6.5 | / | / | / | /
c1ccc2[nH]c(CN3CCN(c4ncnc5c4oc4ccccc45)CC3)nc2c1 | -0.3 | 0.3 | 2.6 | 14.6* | -1.9 | -14.4 | -7.5 | 26.8*
CC(=O)N/N=C/c1cc(C(C)(C)C)cc(/C=N/NC(C)=O)c1O | 1.1 | -3.1 | -3.2 | 38.5* | 1.8 | 9.8 | -4.0 | 54.9*
CCOC(=O)C1CCN(S(=O)(=O)c2ccc3[nH]c(=O)c(=O)[nH]c3c2)CC1 | -1.2 | 1.4 | -0.3 | -1.8 | / | / | / | /
COc1ccc(-c2cc3c(=O)n(CC(=O)NCCCN4CCC(N5CCCCC5)CC4)nc(C)n3n2)cc1 | -3.4 | 1.6 | -7.3 | 24.4* | -2.9 | 0.9 | -2.0 | 31.5*
CCc1ccc(/C=C2\SC(=S)N(CCCC(=O)Nc3ccccn3)C2=O)cc1 | -2.7 | 15.0 | 3.5 | -1.5 | / | / | / | /
CSS(=O)(=O)c1cccc2cccnc12 | -1.8 | 2.5 | 15.5 | 38.4* | -2.5 | -30.2 | -5.3 | 42.8*
Cc1cc(NCCCN2CCOCC2)n2c(nc3ccccc32)c1C#N | -1.3 | -1.3 | 1.7 | 39.6* | -2.2 | -8.7 | -4.9 | 57.4*
COc1ccc(/C=C2\CCCc3c2nc2ccccc2c3C(=O)OCC(=O)c2c(N)n(C)c(=O)n(C)c2=O)cc1 | 0.4 | 13.4 | / | 14.5* | -2.7 | 2.5 | -6.4 | 5.9
O=C(Nc1ccc2nc(-c3cccnc3)[nH]c2c1)c1ccccc1F | -0.7 | -4.7 | 1.2 | 48.9* | -1.5 | -0.5 | -1.4 | 4.5
Cc1cccn2c(=O)c3cc(C(=O)NCC4CCCO4)c(=N)n(CC4CCCO4)c3nc12 (stereo not drawn) | -2.2 | -3.5 | 1.0 | 1.0 | / | / | / | /
CCCNC(=O)C1(C)CCCN(C(=O)c2ccc(F)cc2Cl)C1 (stereo not drawn) | / | / | 1.5 | / | / | / | / | /
COc1ccc(C2CC(=O)C=C3c4ccc(OC)cc4CCC32)cc1 (stereo not drawn) | / | / | -2.0 | / | / | / | / | /
COc1ccc(OC)c(C2/C(=C(/O)c3ccccc3)C(=O)C(=O)N2Cc2ccco2)c1 (stereo not drawn) | -1.1 | -4.9 | 6.2 | 66.5* | -2.7 | 76.7* | -5.8 | 70.3*
CC(=O)c1ccc(Nc2nc(-c3cccnc3)cs2)cc1 | -3.2 | / | -4.7 | 14.2* | -2.8 | -3.5 | -7.5 | 15.4*
Cc1ccc(CNC(=O)CSc2nnc(CNC(=O)c3ccccc3)o2)cc1 | -0.4 | -21.9 | -1.1 | -2.5 | / | / | / | /
CCc1ccc(C=C2SC(=S)N(CCCC(=O)Nc3ccc(C(=O)O)cc3)C2=O)cc1 | / | / | 24.3 | / | / | / | / | /
COc1cc(OC)c(OC)cc1/C=N/NC(=O)CC1C(=O)NN=C1C (stereo not drawn) | -1.4 | -9.5 | -5.4 | 37.1* | -3.1 | 65.9* | -4.6 | 54.9*
SMILES | IMP-1 inh-1 | HCV core dimer | NadD block | VIM-2 inh | IMP-1 inh-2 | VIM-2 FRET ctr | TEM-1 counter | VIM-2 inh conf
O=C(Nc1ccc(-n2ccnc2P(=O)(O)c2ccccc2)cc1)c1ccccc1Cl | -2.8 | -2.6 | 10.3 | 14.8* | -3.5 | 29.4* | -4.5 | 20.8*
CCCCc1n[nH]c(=S)n1Cc1ccc(Cl)cc1 | -3.1 | 1.5 | 10.4 | 15.4* | -3.0 | 24.6* | -5.8 | 17.7*
COc1ccc(C(=O)Nc2ccc(S(=O)(=O)N3CCN(C)CC3)cc2)cc1 | / | 13.7 | -8.6 | / | / | / | / | /
CN1CCN(C(=O)c2ccc(-c3ccccc3)cc2)CC1 | -0.1 | -2.2 | 4.4 | 1.2 | / | / | / | /
Cc1c(C(=O)NCc2ccccn2)oc2ccc(Br)cc12 | / | 1.9 | -6.2 | / | / | / | / | /
O=C1C(=O)N(O)C2CCCCC2N1O (stereo not drawn) | -3.0 | 0.5 | 0.6 | 13.2* | -3.6 | 47.3* | -7.2 | 24.2*
CC1CCN(c2ccc(/C=C(\C#N)c3nn(-c4ccccc4)c(N)c3C#N)cc2[N+](=O)[O-])CC1 | -3.4 | 27.3 | 17.9 | -3.1 | / | / | / | /
COc1ccc(OC)c(C2/C(=C(/O)c3ccc(C)cc3)C(=O)C(=O)N2Cc2ccco2)c1 (stereo not drawn) | -2.3 | 3.5 | 16.5 | 21.2* | -2.7 | 55.5* | -5.5 | 45.1*
